From ChEMBL document CHEMBL4354843, “Structure-Based Design of a Potent and Selective Covalent Inhibitor for SRC Kinase That Targets a P-Loop Cysteine” (J Med Chem, 2020)

What was measured:
[1] = test system: Tyrosine-protein kinase ABL1 (Homo sapiens), P00519 [T315I]; assay: Binding affinity to human non-phosphorylated ABL1 T315I mutant (S229 to K512 residues) expressed in mammalian expression system assessed as residual binding level at 1 uM by Kinomescan method relative to control
Outline: (§1)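 KinomeScan active site-directed competition binding panel (468 kinases), compound tested at 1 μM. Result expressed as remaining kinase signal versus DMSO control (percent of control).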

[2] = target: Activin receptor type-1 (Homo sapiens) (UniProt Q04771); assay: Binding affinity to wild-type human ACVR1 (C188 to C509 residues) expressed in bacterial expression system assessed as residual binding level at 1 uM by Kinomescan method relative to control
Outline: (§2)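 Active-site-directed KinomeScan competition binding panel covering 468 kinases, compound tested at 1 μM. Each readout is the kinase signal remaining with compound, expressed as a percentage of the DMSO control. […]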

[3] = test system: Phosphatidylinositol 4,5-bisphosphate 3-kinase catalytic subunit alpha isoform (Homo sapiens), P42336 [E542K]; assay: Binding affinity to human partial length PIK3CA E542K mutant (R108 to N1068 residues) expressed in mammalian expression system assessed as residual binding level at 1 uM by Kinomescan method relative to control; outline: as §1
[4] = target: Discoidin domain-containing receptor 2 (Homo sapiens) (UniProt Q16832); assay: Binding affinity to wild-type human partial length DDR2 (V555 to E855 residues) expressed in mammalian expression system assessed as residual binding level at 1 uM by Kinomescan method relative to control
Outline: (§3)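 Active-site-directed competition binding panel of 468 kinases (KinomeScan), compound at 1 μM. The read-out is kinase remaining bound, given as a percentage of the DMSO control. […]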

[5] = target: Proto-oncogene tyrosine-protein kinase ROS (Homo sapiens) (UniProt P08922); assay: Binding affinity to wild-type human partial length ROS1 (A1921 to N2240 residues) expressed in bacterial expression system assessed as residual binding level at 1 uM by Kinomescan method relative to control
[6] = target: Insulin receptor-related protein (Homo sapiens) (UniProt P14616); assay: Binding affinity to wild-type human partial length INSRR (R950 to E1278 residues) expressed in bacterial expression system assessed as residual binding level at 1 uM by Kinomescan method relative to control
[7] = target: Receptor tyrosine-protein kinase erbB-2 (Homo sapiens) (UniProt P04626); assay: Binding affinity to wild-type human partial length ERBB2 (K646 to V1225 residues) expressed in mammalian expression system assessed as residual binding level at 1 uM by Kinomescan method relative to control; outline: as §3
[8] = target: Ephrin type-B receptor 6 (Homo sapiens) (UniProt O15197); assay: Binding affinity to wild-type human partial length EPHB6 (Q634 to P948 residues) expressed in mammalian expression system assessed as residual binding level at 1 uM by Kinomescan method relative to control; outline: as §3
[9] = target: Cyclin-dependent kinase 19 (Homo sapiens) (UniProt Q9BWU1); assay: Binding affinity to wild-type human partial length CDK11 (M1 to N360 residues) expressed in bacterial expression system assessed as residual binding level at 1 uM by Kinomescan method relative to control
Outline: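 KinomeScan, an active site-directed competition binding panel of 468 kinases. The test compound was at 1 μM. The readout is remaining kinase binding as a percentage of the DMSO control. Scores above 35% were treated as weak binding and not listed.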

[10] = target: Ribosomal protein S6 kinase alpha-1 (Homo sapiens) (UniProt Q15418); assay: Binding affinity to wild-type human partial length N-terminal RSK1 Kinase domain 1 (M1 to E388 residues) expressed in bacterial expression system assessed as residual binding level at 1 uM by Kinomescan method relative to control
[11] = target: AP2-associated protein kinase 1 (Homo sapiens) (UniProt Q2M2I8); assay: Binding affinity to human wild-type AAK1 (G25 to L333 residues) expressed in bacterial expression system assessed as residual binding level at 1 uM by Kinomescan method relative to control; outline: as §2
[12] = target: TGF-beta receptor type-1 (Homo sapiens) (UniProt P36897); assay: Binding affinity to wild-type human partial length TGFBR1 (D179 to M503 residues) expressed in bacterial expression system assessed as residual binding level at 1 uM by Kinomescan method relative to control
[13] = target: Tyrosine-protein kinase JAK1 (Homo sapiens) (UniProt P23458); assay: Binding affinity to wild-type human partial length JAK1 JH2 pseudokinase domain (R537 to D855 residues) expressed in mammalian expression system assessed as residual binding level at 1 uM by Kinomescan method relative to control
[14] = target: cAMP-dependent protein kinase catalytic subunit beta (Homo sapiens) (UniProt P22694); assay: Binding affinity to wild-type human full length PKAC-beta (M1 to F351 residues) expressed in bacterial expression system assessed as residual binding level at 1 uM by Kinomescan method relative to control
Outline: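 Active-site-directed competition binding panel (KinomeScan) covering 468 kinases. Test agent was screened at 1 μM. The read-out is the remaining kinase signal expressed relative to a DMSO control. Scores above 35%, taken as weak binding, were not reported.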

[15] = target: Epithelial discoidin domain-containing receptor 1 (Homo sapiens) (UniProt Q08345); assay: Binding affinity to wild-type human partial length DDR1 (R565 to V876 residues) expressed in bacterial expression system assessed as residual binding level at 1 uM by Kinomescan method relative to control; outline: as §3
[16] = target: Atypical kinase COQ8A, mitochondrial (Homo sapiens) (UniProt Q8NI60); assay: Binding affinity to wild-type human full length ADCK3 (M280 to Q647 residues) expressed in bacterial expression system assessed as residual binding level at 1 uM by Kinomescan method relative to control; outline: as §2
[17] = target: Mitogen-activated protein kinase 7 (Homo sapiens) (UniProt Q13164); assay: Binding affinity to wild-type human partial length ERK5 (M1 to A409 residues) expressed in bacterial expression system assessed as residual binding level at 1 uM by Kinomescan method relative to control
[18] = target: Non-receptor tyrosine-protein kinase TYK2 (Homo sapiens) (UniProt P29597); assay: Binding affinity to wild-type human partial length TYK2 JH1 catalytic domain (V877 to C1187 residues) expressed in mammalian expression system assessed as residual binding level at 1 uM by Kinomescan method relative to control
[19] = target: Tyrosine-protein kinase Tec (Homo sapiens) (UniProt P42680); assay: Binding affinity to wild-type human partial length TEC (L341 to D620 residues) expressed in bacterial expression system assessed as residual binding level at 1 uM by Kinomescan method relative to control
[20] = target: Activin receptor type-1-like (Homo sapiens) (UniProt P37023); assay: Binding affinity to wild-type human ACVRL1 (L164 to Q503 residues) expressed in bacterial expression system assessed as residual binding level at 1 uM by Kinomescan method relative to control; outline: as §2
[21] = target: TRAF2 and NCK-interacting protein kinase (Homo sapiens) (UniProt Q9UKE5); assay: Binding affinity to wild-type human partial length TNIK (D4 to K311 residues) expressed in bacterial expression system assessed as residual binding level at 1 uM by Kinomescan method relative to control
TRAF2 and NCK-interacting protein kinase (Homo sapiens), sequence (Q9UKE5 whole entry, looked up, the tested form may be a part): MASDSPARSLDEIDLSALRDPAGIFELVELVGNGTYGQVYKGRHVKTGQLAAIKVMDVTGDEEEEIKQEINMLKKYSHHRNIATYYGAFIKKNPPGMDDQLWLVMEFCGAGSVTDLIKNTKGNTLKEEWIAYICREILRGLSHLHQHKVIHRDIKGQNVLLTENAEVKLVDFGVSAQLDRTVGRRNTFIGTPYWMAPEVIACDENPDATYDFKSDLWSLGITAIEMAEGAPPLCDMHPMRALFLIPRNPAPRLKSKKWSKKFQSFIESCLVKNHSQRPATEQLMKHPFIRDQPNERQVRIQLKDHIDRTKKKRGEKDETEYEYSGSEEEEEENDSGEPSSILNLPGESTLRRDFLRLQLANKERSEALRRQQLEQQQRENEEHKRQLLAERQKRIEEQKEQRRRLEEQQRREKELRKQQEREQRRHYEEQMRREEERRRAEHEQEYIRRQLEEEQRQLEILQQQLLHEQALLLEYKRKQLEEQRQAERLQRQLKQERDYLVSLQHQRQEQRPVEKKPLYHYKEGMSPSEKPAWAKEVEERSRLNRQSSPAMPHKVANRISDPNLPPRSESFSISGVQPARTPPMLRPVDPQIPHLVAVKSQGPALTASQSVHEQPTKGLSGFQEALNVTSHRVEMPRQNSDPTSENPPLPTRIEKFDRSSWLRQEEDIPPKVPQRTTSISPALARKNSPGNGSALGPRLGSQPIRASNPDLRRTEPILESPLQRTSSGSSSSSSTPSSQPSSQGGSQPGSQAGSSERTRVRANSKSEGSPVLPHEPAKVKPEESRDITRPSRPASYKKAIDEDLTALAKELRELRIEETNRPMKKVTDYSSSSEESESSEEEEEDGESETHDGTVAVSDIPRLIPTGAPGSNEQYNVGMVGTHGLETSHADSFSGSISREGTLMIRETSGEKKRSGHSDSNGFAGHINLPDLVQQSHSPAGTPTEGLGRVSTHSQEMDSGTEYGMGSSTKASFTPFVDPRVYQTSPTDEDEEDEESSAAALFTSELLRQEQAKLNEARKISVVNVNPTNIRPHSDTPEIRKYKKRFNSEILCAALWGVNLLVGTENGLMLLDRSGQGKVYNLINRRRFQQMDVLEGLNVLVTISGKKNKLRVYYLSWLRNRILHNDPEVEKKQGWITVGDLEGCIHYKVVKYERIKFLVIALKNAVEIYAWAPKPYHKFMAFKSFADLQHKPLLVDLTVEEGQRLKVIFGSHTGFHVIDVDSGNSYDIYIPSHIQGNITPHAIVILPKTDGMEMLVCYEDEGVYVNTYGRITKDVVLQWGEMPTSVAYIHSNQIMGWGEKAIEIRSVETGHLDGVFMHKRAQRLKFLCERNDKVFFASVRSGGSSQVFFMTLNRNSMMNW

Mitogen-activated protein kinase 7 (Homo sapiens), sequence (Q13164 2-816 limits assumed): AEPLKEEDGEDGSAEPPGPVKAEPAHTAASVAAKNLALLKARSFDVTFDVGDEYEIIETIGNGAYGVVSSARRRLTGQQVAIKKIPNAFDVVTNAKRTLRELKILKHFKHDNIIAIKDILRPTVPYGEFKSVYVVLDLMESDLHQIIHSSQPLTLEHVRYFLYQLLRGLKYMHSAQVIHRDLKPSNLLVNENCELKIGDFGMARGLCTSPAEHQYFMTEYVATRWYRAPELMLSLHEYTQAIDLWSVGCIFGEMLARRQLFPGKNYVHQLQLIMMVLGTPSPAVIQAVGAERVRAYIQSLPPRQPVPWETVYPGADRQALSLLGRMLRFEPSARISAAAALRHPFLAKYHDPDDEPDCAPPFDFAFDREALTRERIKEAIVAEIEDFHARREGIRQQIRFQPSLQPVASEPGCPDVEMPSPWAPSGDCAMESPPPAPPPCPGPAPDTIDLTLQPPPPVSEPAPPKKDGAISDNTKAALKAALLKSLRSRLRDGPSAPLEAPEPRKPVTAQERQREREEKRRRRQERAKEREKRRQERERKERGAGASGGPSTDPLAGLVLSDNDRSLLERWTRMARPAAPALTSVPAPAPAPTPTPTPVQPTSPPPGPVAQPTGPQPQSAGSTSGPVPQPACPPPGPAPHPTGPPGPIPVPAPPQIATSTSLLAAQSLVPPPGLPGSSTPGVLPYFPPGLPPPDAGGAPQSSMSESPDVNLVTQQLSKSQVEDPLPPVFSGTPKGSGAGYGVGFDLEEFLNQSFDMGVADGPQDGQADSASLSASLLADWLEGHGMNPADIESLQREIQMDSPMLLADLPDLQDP
Proto-oncogene tyrosine-protein kinase ROS (Homo sapiens), sequence (P08922 whole entry, the tested form may be a part): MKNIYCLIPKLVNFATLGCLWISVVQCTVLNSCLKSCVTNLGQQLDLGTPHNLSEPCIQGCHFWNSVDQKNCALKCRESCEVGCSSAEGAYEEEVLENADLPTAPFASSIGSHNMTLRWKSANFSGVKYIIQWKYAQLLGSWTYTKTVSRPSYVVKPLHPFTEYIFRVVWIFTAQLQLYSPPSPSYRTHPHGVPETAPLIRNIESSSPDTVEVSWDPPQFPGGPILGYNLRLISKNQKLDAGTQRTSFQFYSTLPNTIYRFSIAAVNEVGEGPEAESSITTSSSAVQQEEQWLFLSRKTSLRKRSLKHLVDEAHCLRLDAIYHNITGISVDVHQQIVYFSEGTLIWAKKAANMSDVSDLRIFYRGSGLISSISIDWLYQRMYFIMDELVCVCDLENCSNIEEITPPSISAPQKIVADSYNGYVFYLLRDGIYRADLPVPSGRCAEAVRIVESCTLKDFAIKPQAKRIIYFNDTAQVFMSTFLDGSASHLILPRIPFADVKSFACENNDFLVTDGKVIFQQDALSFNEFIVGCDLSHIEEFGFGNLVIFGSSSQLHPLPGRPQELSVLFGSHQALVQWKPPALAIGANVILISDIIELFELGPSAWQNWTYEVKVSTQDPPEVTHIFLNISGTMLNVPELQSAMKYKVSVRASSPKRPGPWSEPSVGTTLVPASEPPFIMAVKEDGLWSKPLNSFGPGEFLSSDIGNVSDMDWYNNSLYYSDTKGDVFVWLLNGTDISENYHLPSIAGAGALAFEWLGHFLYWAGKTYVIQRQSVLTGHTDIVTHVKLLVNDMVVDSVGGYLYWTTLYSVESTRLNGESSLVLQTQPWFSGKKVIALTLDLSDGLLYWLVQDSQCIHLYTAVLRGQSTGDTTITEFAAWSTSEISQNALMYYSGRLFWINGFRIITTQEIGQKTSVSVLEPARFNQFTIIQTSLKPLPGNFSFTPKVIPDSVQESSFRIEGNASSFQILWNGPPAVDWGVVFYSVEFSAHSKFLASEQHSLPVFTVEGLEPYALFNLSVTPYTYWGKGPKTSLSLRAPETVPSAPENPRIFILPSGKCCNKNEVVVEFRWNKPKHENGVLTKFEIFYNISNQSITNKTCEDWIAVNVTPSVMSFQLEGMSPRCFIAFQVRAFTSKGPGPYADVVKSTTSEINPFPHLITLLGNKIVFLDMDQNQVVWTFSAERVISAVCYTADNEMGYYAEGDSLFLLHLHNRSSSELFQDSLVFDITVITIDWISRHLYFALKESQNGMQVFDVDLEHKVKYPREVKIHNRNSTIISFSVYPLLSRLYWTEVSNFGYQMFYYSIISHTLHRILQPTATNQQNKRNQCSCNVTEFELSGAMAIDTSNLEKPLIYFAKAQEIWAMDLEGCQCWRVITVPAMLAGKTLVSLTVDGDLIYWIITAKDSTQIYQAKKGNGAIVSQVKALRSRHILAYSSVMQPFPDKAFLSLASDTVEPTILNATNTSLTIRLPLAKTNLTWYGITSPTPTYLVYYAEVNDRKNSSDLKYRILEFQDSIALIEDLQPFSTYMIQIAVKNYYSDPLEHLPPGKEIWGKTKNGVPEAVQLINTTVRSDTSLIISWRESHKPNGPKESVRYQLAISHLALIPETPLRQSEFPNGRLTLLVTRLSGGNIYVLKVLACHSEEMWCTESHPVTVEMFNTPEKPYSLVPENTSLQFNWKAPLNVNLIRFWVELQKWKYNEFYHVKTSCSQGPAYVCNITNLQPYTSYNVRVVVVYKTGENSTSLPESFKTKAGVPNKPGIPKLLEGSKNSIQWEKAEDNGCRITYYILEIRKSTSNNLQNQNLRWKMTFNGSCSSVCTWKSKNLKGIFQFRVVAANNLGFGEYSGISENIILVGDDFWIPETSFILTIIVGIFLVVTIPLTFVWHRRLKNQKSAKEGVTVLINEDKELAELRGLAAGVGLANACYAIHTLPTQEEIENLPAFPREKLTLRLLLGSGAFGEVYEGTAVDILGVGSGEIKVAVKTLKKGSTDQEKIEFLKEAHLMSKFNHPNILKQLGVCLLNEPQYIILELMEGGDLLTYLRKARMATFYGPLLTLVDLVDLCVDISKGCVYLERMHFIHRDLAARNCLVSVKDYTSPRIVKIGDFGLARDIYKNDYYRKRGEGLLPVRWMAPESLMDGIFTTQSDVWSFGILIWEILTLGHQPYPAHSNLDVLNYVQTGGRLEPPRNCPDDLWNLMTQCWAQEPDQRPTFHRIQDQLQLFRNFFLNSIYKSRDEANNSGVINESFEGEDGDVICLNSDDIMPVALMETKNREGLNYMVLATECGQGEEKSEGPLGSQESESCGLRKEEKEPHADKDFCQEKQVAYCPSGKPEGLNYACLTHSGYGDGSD
Cyclin-dependent kinase 19 (Homo sapiens), sequence (Q9BWU1 whole entry, the tested form may be a part): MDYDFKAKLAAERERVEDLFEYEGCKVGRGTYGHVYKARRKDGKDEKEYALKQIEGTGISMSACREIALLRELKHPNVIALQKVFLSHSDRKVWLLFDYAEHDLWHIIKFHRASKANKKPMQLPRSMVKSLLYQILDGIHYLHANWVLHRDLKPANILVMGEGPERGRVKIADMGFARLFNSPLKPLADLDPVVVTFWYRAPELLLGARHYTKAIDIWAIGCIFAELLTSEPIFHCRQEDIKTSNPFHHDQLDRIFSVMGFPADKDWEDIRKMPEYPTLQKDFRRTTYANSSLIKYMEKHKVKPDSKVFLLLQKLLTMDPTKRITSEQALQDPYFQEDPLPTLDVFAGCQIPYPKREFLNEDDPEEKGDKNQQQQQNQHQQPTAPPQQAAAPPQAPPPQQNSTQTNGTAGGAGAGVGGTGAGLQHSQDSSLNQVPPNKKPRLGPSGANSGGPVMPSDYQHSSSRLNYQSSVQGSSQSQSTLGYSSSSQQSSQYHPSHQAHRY

C=CC(=O)Nc1ccccc1Nc1nc(Nc2ccc(N3CCN(C)CC3)cc2)ncc1C(=O)Nc1c(C)cccc1Cl
Activity [1]: 100%
Activity [2]: 100%
Activity [3]: 100%
Activity [4]: 26%
Activity [5]: 100%
Activity [6]: 100%
Activity [7]: 63%
Activity [8]: 6%
Activity [9]: 96%
Activity [10]: 100%
Activity [11]: 100%
Activity [12]: 100%
Activity [13]: 100%
Activity [14]: 100%
Activity [15]: 1.1%
Activity [16]: 100%
Activity [17]: 92%
Activity [18]: 100%
Activity [19]: 95%
Activity [20]: 100%
Activity [21]: 100%
